Only some compounds are listed: those with a hit (about 4.9% of all), similar ones and a draw of the others.
STAT3 inh: reduces IL-6 driven STAT3 reporter signal; U3A cells, IL-6 STAT3-luciferase reporter, luminescence; host cell line lacks STAT1; inhibition, % at 5.5 µM; 190,000 compounds, 0.89% hits;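 active = inhibition above the mean inhibition across all screened compounds plus 3 SD, cut at about 44% in these data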;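 note: 0% = DMSO only wells and 100% = 100 µM nifuroxazide control wells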
NF-kB expr up: NF-kB expression increase, human neuronal cells | NF-kB reporter expression; stronger effect = higher value | fold change at 12.5 µM | 190,000 compounds, 1.6% hits; in the data active = fold change above about 3.3
STAT1 act-1: activators of IFN-gamma induced STAT1 signaling. NIH 3T3 STAT1-luciferase reporter, luminescence; 100% = IFN-gamma alone, no compound. activation (% of control), % at 5.5 µM. 200,000 compounds, 2.6% hits;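 active = activation above the screen-wide mean activation plus 3 SD, cut at about 130% in these data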;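 note: raw ratio to IFN-gamma control signal so 100% means no change and 0% no light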
STAT3 act-1: STAT3 signaling activation; U3A cells, IL-6 STAT3-luciferase reporter, luminescence; 100% = signal with IL-6 EC80 alone; activation (% of control), % at 5.6 µM; 190,000 compounds, 0.91% hits; AID 871;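 active = activation above the screen-wide mean of compound activation plus 3 SD, cut at about 130% in these data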;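 note: 0% = background luminescence of wells with medium and substrate only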
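Test system: Human STAT1-deficient U3A cells with stable STAT3-luciferase reporter | Also added: Interleukin-6, 33 ng/mL | Timing: Compound pre-incubation 1 h before IL-6, then 6 h stimulation at 37 °C | Technique: Luciferase reporter luminescence | Read-out: Percent of IL-6-only median luminescence | Benchmarks: IL-6-only wells as 100% reference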
APP 5'UTR act: APP 5'UTR luciferase reporter activation; SH-SY5Y APP 5'UTR luciferase reporter, luminescence; zero percent = DMSO vehicle wells; activation, % at 2 µM; 190,000 compounds, 1% hits;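 active = activation above a set limit, based on mean plus 3 SD of controls, cut at about 140% in these data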
STAT1 inh: STAT1 signaling inhibition. inhibition, % at 5.5 µM. 200,000 compounds, 0.35% hits. NIH 3T3 STAT1-luciferase reporter, IFN-gamma, luminescence;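 active = inhibition above a set limit, the mean inhibition across all tested compounds plus 3 SD, cut at about 34% in these data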;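 note: 0% = IFN-gamma with DMSO and 100% = IFN-gamma with 300 µM nifuroxazide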
STAT3 act-2: confirmation of STAT3 signaling activators; shares compounds with STAT3 act-1; U3A STAT3-luciferase reporter, IL-6 potentiation, luminescence; U3A cells lack STAT1; 100 means same as IL-6 alone; potentiation (% of control), % at 5.7 µM; 1,200 compounds, 64% hits;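 active = percent activation of the STAT3 luciferase reporter above a set limit taken from the earlier primary screen, cut at about 130% in these data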;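 note: 0% = background signal of medium plus substrate and 100% = median of IL-6 with DMSO wells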
NFkB act 2: activates NF-kappaB, counter-screen to STAT3 activators | shares compounds with STAT3 act-1 | human cells, NF-kappaB reporter activation | activation (% of control), % at 5.7 µM | 1,200 compounds, 11% hits; in the data active = activation above about 120%;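 note: reporter induced by TNF-alpha stimulation; 100% = median of stimulated DMSO wells and 0% = no signal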
STAT1 act-2: activates STAT1, counter-screen to STAT3 activators. shares compounds with STAT3 act-1. NIH 3T3 STAT1-luciferase reporter, IFN-gamma, luminescence. activation (% of control), % at 5.7 µM. 1,200 compounds, 13% hits;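 active = activation above the solvent-only control well mean plus 3 SD, set per screening run, cut at about 120% in these data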;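 note: 100% = IFN-gamma with DMSO median signal so 100% means no change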
Starred values were filed as active, the others as inactive.

Screening COc1ccc(C(=O)NCc2nc3ccccc3[nH]2)cc1OC returned STAT3 inh 12, NF-kB expr up 1.5, STAT1 act-1 104, STAT3 act-1 94, APP 5'UTR act -5 and STAT1 inh -5.
Screening O=C(CSc1nnnn1-c1ccccc1)Nc1nsc(-c2ccc(Cl)cc2)n1 returned STAT3 inh 22, NF-kB expr up 0.56, STAT1 act-1 99, STAT3 act-1 85, APP 5'UTR act -4 and STAT1 inh 3.
For Cc1cc(C(=O)COC(=O)c2ccc(Br)o2)c(C)n1Cc1ccco1 the results were STAT3 inh -5, NF-kB expr up 1.1, STAT1 act-1 115, STAT3 act-1 112, APP 5'UTR act 56 and STAT1 inh -18.
COc1ccc2nc(NC(=O)CCN3C(=S)NC(C)(C)CC3C)sc2c1 (centres undefined) was read as STAT3 inh 1, NF-kB expr up 1, STAT1 act-1 103, STAT3 act-1 97, APP 5'UTR act 36 and STAT1 inh -3.
`CN1CCN(CCCNC(=O)c2cc3c(-c4ccc(Cl)cc4)nn(C)c3s2)CC1` gave STAT3 inh -76, NF-kB expr up 1.1, STAT1 act-1 89, STAT3 act-1 173*, APP 5'UTR act -8, STAT1 inh 12, STAT3 act-2 149*, NFkB act 2 106 and STAT1 act-2 93.
`O=C(COC(=O)/C=C/c1ccccc1[N+](=O)[O-])NC1CC1` gave STAT3 inh -44, NF-kB expr up 0.82, STAT1 act-1 86, STAT3 act-1 149*, APP 5'UTR act 8, STAT1 inh 13, STAT3 act-2 142*, NFkB act 2 100 and STAT1 act-2 83.
O=C(Nc1ccc(S(=O)(=O)NC2=NCCCCC2)cc1)c1ccc2ccccc2n1 was read as STAT3 inh 19, NF-kB expr up 1.2, STAT1 act-1 110, STAT3 act-1 85, APP 5'UTR act 8 and STAT1 inh -10.
Screening O=C(Nc1ccccc1)C1=C[C@@H](c2coc3ccccc3c2=O)C[C@@H](OCc2ccc(CO)cc2)O1 returned NF-kB expr up 0.97, STAT1 act-1 98, APP 5'UTR act 8 and STAT1 inh 3.
`O=C(Nc1ccccn1)c1ccc2ccccc2n1` gave STAT3 inh -50, NF-kB expr up 5.9*, STAT1 act-1 111, STAT3 act-1 147*, APP 5'UTR act 141*, STAT1 inh -12, STAT3 act-2 180*, NFkB act 2 128* and STAT1 act-2 164*.
Screening Cc1ccc(C(=O)N2CCN(S(=O)(=O)c3ccc(C)cc3)CC2)cc1 returned STAT3 inh -56, NF-kB expr up 0.95, STAT1 act-1 96, STAT3 act-1 146*, APP 5'UTR act 33, STAT1 inh 5, STAT3 act-2 112, NFkB act 2 103 and STAT1 act-2 99.
O=C(O)c1cn(-c2ccc(F)c(F)c2)c2c(F)c(F)c(F)c(F)c2c1=O was read as STAT3 inh 15, NF-kB expr up 1.3, STAT1 act-1 87, STAT3 act-1 93, APP 5'UTR act 3 and STAT1 inh 14.
`Cc1cccc(C2c3[nH]c4ccccc4c3CCN2Cc2ccc(C)s2)n1` (centres undefined) gave STAT3 inh -43, NF-kB expr up 1.2, STAT1 act-1 96, STAT3 act-1 142*, APP 5'UTR act 9, STAT1 inh 3, STAT3 act-2 124, NFkB act 2 99 and STAT1 act-2 91.
O=C1c2cccc3cccc(c23)C(=O)N1CCc1ccccc1 was read as STAT3 inh -36, NF-kB expr up 1.7, STAT1 act-1 123, STAT3 act-1 147*, APP 5'UTR act 100, STAT1 inh -26, STAT3 act-2 193*, NFkB act 2 125* and STAT1 act-2 129*.
Nc1c(Br)cc2oc(-c3ccccc3)nc2c1Br was read as STAT3 inh -62, NF-kB expr up 3.4*, STAT1 act-1 112, STAT3 act-1 146*, APP 5'UTR act 100, STAT1 inh -13, STAT3 act-2 181*, NFkB act 2 123* and STAT1 act-2 152*.
O=C(CCCOc1ccc(Cl)cc1)N1CCOCC1 was read as STAT3 inh 10, NF-kB expr up 1.2, STAT1 act-1 104, STAT3 act-1 96, APP 5'UTR act 17 and STAT1 inh -4.
`Cc1nc(C)c(CC(=O)N2CCc3c([nH]c4ccccc34)C2c2ccccn2)s1` (centres undefined) gave STAT3 inh 10, STAT1 act-1 93, STAT3 act-1 96, APP 5'UTR act 9 and STAT1 inh 6.
`Cc1c(C#N)c(O)n(CCO)c(=O)c1N=Nc1ccc(S(N)(=O)=O)cc1` gave STAT3 inh 10, NF-kB expr up 1, STAT1 act-1 95, STAT3 act-1 101, APP 5'UTR act 14 and STAT1 inh 4.
CCc1ccc(/C=C/C(=O)c2cc(Br)ccc(=O)c2O)cc1 was read as STAT3 inh -60, NF-kB expr up 1.2, STAT1 act-1 98, STAT3 act-1 150*, APP 5'UTR act 5, STAT1 inh 2, STAT3 act-2 136*, NFkB act 2 107 and STAT1 act-2 91.
`CCn1c(SCc2nc3ccccc3s2)nnc1-c1ccccc1` gave STAT3 inh -78, NF-kB expr up 1.3, STAT1 act-1 116, STAT3 act-1 171*, APP 5'UTR act 33, STAT1 inh -18, STAT3 act-2 145*, NFkB act 2 117 and STAT1 act-2 134*.
Screening Cn1cc2ccc(N)cc2n1 returned STAT3 inh 1, NF-kB expr up 1.3, STAT1 act-1 99, STAT3 act-1 106, APP 5'UTR act -13 and STAT1 inh -1.
For Cc1ccc(-c2cc(-c3cccs3)[nH]n2)c(O)c1 the results were STAT3 inh -72, NF-kB expr up 8.1*, STAT1 act-1 106, STAT3 act-1 164*, APP 5'UTR act 119, STAT1 inh -6, STAT3 act-2 140*, NFkB act 2 127* and STAT1 act-2 96.
For COc1ccc(C2=C(C=C(C#N)C#N)C(c3ccccc3C)c3ccccc3O2)cc1OC (centres undefined) the results were STAT3 inh 0, NF-kB expr up 1.1, STAT1 act-1 105, STAT3 act-1 104, APP 5'UTR act 3 and STAT1 inh -6.

High-throughput results (PubChem)
